Hits are enriched below; roughly 2.7% of the tested compounds scored in any of these assays.
RAM inhibit: inhibitors of the yeast RAM network; S. cerevisiae dse1pr::URA3 reporter, 5-FOA growth OD615, 2 d; analog-sensitive cbk1-as2 kinase mutant strain; actives 1.8% (n = 190,000); inhibition, % at 50 µM; AID 868;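 active = inhibition above a set limit, 3 SD over mean compound inhibition, cut at about 8.4% in these data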;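 note: 0% = DMSO-only wells with no growth and 100% = 10 µM 1-NA-PP1 full growth; inhibition rescues growth on 5-FOA so higher OD means more RAM inhibition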
BB579 growth dn: yeast BB579 growth reduction in restrictive medium | inhibition, % at 10 µM | actives 0.51% (n = 140,000) | AID 804 | S. cerevisiae BB579 growth, OD615, 48 h;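 active = inhibition above a set limit, 3 SD over the mean compound inhibition, cut at about 44% in these data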
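Test system: Saccharomyces cerevisiae DeaD strain BB579, replicative lifespan model yeast | Buffer or medium: Restrictive CSMM-D medium | Doses: One dose, 10 µM compound with 0.25% DMSO | Incubation: 48 h exposure, 30 °C | Detection: Culture absorbance at 615 nm | Control set: Amphotericin B at 10 µg/mL as positive control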
Yeast life ext: extends the lifespan of yeast; actives 0.68% (n = 130,000); S. cerevisiae growth with nicotinamide, OD615; deaD strain in restrictive glucose medium; inhibition of the nicotinamide effect, % at 10 µM;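 active = inhibition above a set limit, placed 3 SD over the median of all compounds, cut at about 26% in these data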;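 note: 0% = nicotinamide-treated wells and 100% = cells grown without nicotinamide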
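Test system: DeaD-strain S. cerevisiae / Buffer or medium: restrictive glucose medium / Also added: nicotinamide 1.5 mM / Doses: one concentration, 10 µM, DMSO 0.25% / Schedule: 48 h at 30 °C / Signal: OD615 measurement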
SDO1 yeast rescue: restores growth of sdo1-depleted yeast; z-score at 10 µM; actives 0.21% (n = 140,000); S. cerevisiae sdo1-depleted JHY4D growth rescue, OD600 30 h; active compounds read high; pdr5 snq2 efflux-pump mutant strain; AID 817;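 active = z-score above 3 at both the 24 hr and the 30 hr optical density reads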;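 note: z-score against mean and SD of all compound wells on the same plate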
An asterisk follows results filed as active; . = not tested or not shown; ! = a repeat was not active.

SMILES | RAM inhibit | BB579 growth dn | Yeast life ext | SDO1 yeast rescue
CSc1cccc(NC(=O)/C=C/c2cccc(Cl)c2)c1 | 9.1* | -48 | -4 | -1.8
CCN(CC)c1nc(-c2ccc(Cl)cc2)cc(C(F)(F)F)c1C#N | 9.6* | -9 | -7 | -1.1
CCOC(=O)c1c(-c2ccc(C)o2)csc1NC(=S)NC(=O)c1ccc(F)cc1 | 11* | -24 | 2 | -0.5
Clc1ccc(/C=C/c2ncc3ccccn23)cc1 | 2 | . | . | .
Cc1ccc(SCC(=O)NCCC2=CCCCC2)cc1 | 2 | -43 | -12 | -0.82
CCN(CC(O)Cn1c2ccccc2c2ccccc21)S(=O)(=O)c1ccc(F)cc1 (stereo not drawn) | 11* | -43 | -9 | -2.2
CC(=O)Nc1ccc(Sc2ncnc3scc(-c4ccccc4)c23)cc1 | 5 | -9 | 1 | -0.7
CC(/C=C1\N=C(SCc2ccccc2Cl)SC1=O)=C\c1ccccc1 | 10* | -60 | 3 | -0.14
CCSc1nc2cc(OC)c(OC)cc2c(=O)n1CCc1ccccc1 | 8.6* | -47 | -1 | -0.99
CNC(=S)NC(CC(=O)OC)c1ccc2c(c1)OCO2 (stereo not drawn) | 0 | . | . | .
CC1(C)Cc2nc3nc(SCC(=O)Nc4ccccc4)nc(N)c3cc2CO1 | 3 | . | . | .
CCNC(=S)N/N=C(\C)c1ccc(N2CCOCC2)cc1 | 1 | -10 | 1 | 1.8
CCC(C(=O)OCC(=O)Nc1ccc(C(N)=O)cc1)c1ccccc1 (stereo not drawn) | 3 | . | . | .
Cc1nc(-c2ccccc2)sc1C(=O)NN | 0 | . | . | .
Cc1nc(C(=O)N2CCc3c([nH]c4ccccc34)C2c2cc(F)ccc2F)cs1 (stereo not drawn) | 3 | . | . | .
O=[N+]([O-])c1nn(-c2ccc3c(c2)OCCO3)n(O)c1=NCCC1=CCCCC1 | 3 | . | . | .
COc1ccc(COc2cc(-c3cccc(OC)c3)nc3ccc(NC(=O)C(C)C)cc23)cc1 | 0 | 6 | -2 | -0.56
COc1ccc(C(=O)NC(=S)Nc2cccc(NC(=O)c3ccco3)c2)cc1[N+](=O)[O-] | 2 | -8 | -6 | 0.08
COc1ccc(/C=C/C(=O)NC(=S)Nc2ccc(S(=O)(=O)Nc3cc(OC)ncn3)cc2)cc1 | 8.7* | . | . | .
CS(=O)(=O)N(CC(=O)Nc1cccc([N+](=O)[O-])c1)c1cccc(F)c1 | 1 | . | . | .
O=C(CSCc1ccc([N+](=O)[O-])cc1)Nc1ccc(S(=O)(=O)N2CCCCCC2)cc1 | 10* | -22 | 7 | -0.3
C=C(C)COc1ccc(-c2[nH]ncc2Oc2ccccc2OC)c(O)c1 | 5 | 79* | -7 | -2.2
COc1ccc(CNC(=O)C(c2ccc(C)cc2)N(Cc2cccs2)C(=O)c2ccc3c(c2)OCCO3)cc1 (stereo not drawn) | 8.7* | -59 | 4 | -0.44
Cc1ccc(S(=O)(=O)CCC(=O)OCC(=O)c2ccc(C)c(C)c2)cc1 | 11* | -33 | 6 | -0.91
CCCCCCOc1ccc(N2C(=O)CC(N3CCN(CCN=CC4C(=O)CC(C)(C)CC4=O)CC3)C2=O)cc1 (stereo not drawn) | 0 | . | . | .
SMILES | RAM inhibit | BB579 growth dn | Yeast life ext | SDO1 yeast rescue
CCOc1ccc(OCC(=O)c2c(O)c3ccccc3oc2=O)cc1 | 0 | -10 | 44* | 0.3
COc1ccc(N2CCN(C(C)C(=O)N3CCCC3)CC2)cc1 (stereo not drawn) | 0 | . | . | .
O=C(CCSc1nc(-c2ccc3c(c2)OCO3)cc(C(F)(F)F)n1)NCc1ccco1 | 9.7* | -73 | -4 | -0.91
CCc1cccc(NC(=O)CCSCCC(=O)Nc2cccc(CC)c2)c1 | 9.9* | -10 | -10 | 0.3
CCn1c2ccccc2c2cc(NC(=O)COc3ccccc3OC)ccc21 | 9.6* | -9 | -6 | -0.07
Cn1c(=O)[nH]c(=O)c2c1nc(N1CCCCCC1)n2CC(N)=O | 0 | -2 | . | 0.75
CC1c2nc3ccccc3n2C(CC(=O)NC2CC2)C(=O)N1Cc1ccccc1 (stereo not drawn) | 1 | . | . | .
Cc1nn(-c2ccccc2)c(/N=C/c2ccccc2O)c1-c1ccccc1 | 1 | -33 | -5 | 0.02
Cc1ccc(/C=N/Nc2ccnc3cc(Cl)ccc23)c(C)c1 | 4 | 68* | -6 | -2.2
COC(=O)CSc1nc(-c2ccccc2)cc(-c2ccco2)c1C#N | 9.7* | -10 | -19 | -0.41
Cc1ccc(NS(=O)(=O)c2ccc(Cl)c(C(=O)Nc3ccccc3-c3nc4ccccc4[nH]3)c2)cc1C | 3 | -19 | 3 | -0.67
Cc1ccc(-n2nnnc2SCC(=O)NC2CCCc3ccccc32)c(C)c1 (stereo not drawn) | 8.5* | -47 | -2 | -0.53
N#Cc1ccccc1Cn1cc(/C=C/[N+](=O)[O-])c2ccccc21 | 6 | -2 | 35* | -1.1
CCOc1ccc(-c2csc(NNC3=NCCCCC3)n2)cc1 | 0 | . | . | .
Cc1cc(NC(=O)CSc2nc(C3CCCCC3)nc3ccccc23)no1 | 3 | -47 | 3 | -1.3
O=C(CSc1ccc2ccccc2n1)NCCC1=CCCCC1 | 8.6* | -17 | 5 | -1.8
CC(NCc1ccc(N(C)C)cc1)C1CC2CCC1C2 (stereo not drawn) | -1 | -7 | 47* | 0.53
O=C(CSc1nc2ccccc2o1)c1cc2ccccc2oc1=O | 1 | -13 | 38* | -0.39
CC(=O)Nc1cccc(NC(=O)C(=O)c2cn(CC(=O)N3CCCCC3)c3ccccc23)c1 | 4 | . | . | .
CC(=O)Nc1cccc2c1C(=O)N(c1ccc(OC(C)=O)cc1)C2=O | 1 | . | . | .
O=C(O)Cc1sc(Nc2ccc(F)cc2)nc1-c1cccs1 | 2 | . | . | .
COc1ccc(NC(=O)c2ccc(NCC3CCCO3)c([N+](=O)[O-])c2)cc1 (stereo not drawn) | 5 | . | . | .
CCOc1ccc(C(=O)Nc2ccc(Cl)cn2)cc1Cl | 8.7* | -50 | -11 | -1.4
S=C(NC1CCCCC1)N1CCN(C2CCCCC2)CC1 | -1 | . | . | .
O=C(O)c1cc(-c2ccco2)nc2ccc(Br)cc12 | 2 | -30 | 36*! | 0.57
SMILES | RAM inhibit | BB579 growth dn | Yeast life ext | SDO1 yeast rescue
FC(F)(F)c1cc(-c2cccs2)nc2ncnn12 | 1 | . | . | .
CC12CCC(C(=O)n3c1nc1ccccc13)C2(C)C (stereo not drawn) | 0 | 7 | 8 | -0.88
OC(CN1c2ccccc2Sc2ccccc21)Cn1nnc2ccccc21 (stereo not drawn) | 7 | -51 | -10 | -0.79
CCOC(=O)c1c(C)[nH]c(C(=O)NCc2ccco2)c1C | 1 | . | . | .
CCOc1ccc(C(=O)Nc2c3c(nn2-c2ccc(C)cc2)CS(=O)C3)cc1OCC (stereo not drawn) | 9.6* | -26 | 4 | 0.4
CCCCCCn1c(CN2CCN(Cc3ccccc3)CC2)nc2c1c(=O)n(C)c(=O)n2C | 1 | -37 | 27* | -1.2
O=C(c1ccc(Cl)cc1)c1cnc(-c2ccccc2)s1 | 2 | -22 | -14 | 1.4
CCOC(=O)c1nnn(CC(=O)NC(=O)Nc2ccc(F)cc2)c1C(=O)OCC | 0 | . | . | .
N#CC1(Cc2ccccc2)c2ccccc2C=CN1C(=O)c1ccccc1 (stereo not drawn) | 8.7* | -15 | -5 | -0.95
C=C(C)COc1ccc(-c2[nH]ncc2-c2ccccc2OC)c(O)c1 | -1 | 90* | -11 | -2.2
